pIC50, pKi: −log10 of the molar value. Calls of active or inactive are those of the source. The calls are words filed in the database; no cut-off is given here.
Legend:
[1] = target: T1, Tyrosine-protein phosphatase non-receptor type 1 (Homo sapiens, UniProt P18031); experiment: Inhibition of PTP1B after 10 mins
T1 sequence (P18031 whole entry): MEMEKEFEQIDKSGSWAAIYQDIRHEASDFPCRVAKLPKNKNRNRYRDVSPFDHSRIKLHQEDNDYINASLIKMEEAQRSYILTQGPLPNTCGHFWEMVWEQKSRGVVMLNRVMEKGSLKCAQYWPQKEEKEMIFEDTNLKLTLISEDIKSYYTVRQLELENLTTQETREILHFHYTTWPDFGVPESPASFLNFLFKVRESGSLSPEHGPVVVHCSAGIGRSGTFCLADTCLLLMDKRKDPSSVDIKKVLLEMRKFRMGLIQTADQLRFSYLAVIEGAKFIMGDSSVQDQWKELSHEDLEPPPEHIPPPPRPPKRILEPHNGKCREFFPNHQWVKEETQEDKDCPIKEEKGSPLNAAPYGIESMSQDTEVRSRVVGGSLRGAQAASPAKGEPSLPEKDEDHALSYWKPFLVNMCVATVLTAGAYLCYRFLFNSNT

[2] = target: T2, Tyrosine-protein phosphatase non-receptor type 2 (Homo sapiens, UniProt P17706); experiment: Inhibition of TC-PTP after 10 mins
T2 sequence (P17706 whole entry): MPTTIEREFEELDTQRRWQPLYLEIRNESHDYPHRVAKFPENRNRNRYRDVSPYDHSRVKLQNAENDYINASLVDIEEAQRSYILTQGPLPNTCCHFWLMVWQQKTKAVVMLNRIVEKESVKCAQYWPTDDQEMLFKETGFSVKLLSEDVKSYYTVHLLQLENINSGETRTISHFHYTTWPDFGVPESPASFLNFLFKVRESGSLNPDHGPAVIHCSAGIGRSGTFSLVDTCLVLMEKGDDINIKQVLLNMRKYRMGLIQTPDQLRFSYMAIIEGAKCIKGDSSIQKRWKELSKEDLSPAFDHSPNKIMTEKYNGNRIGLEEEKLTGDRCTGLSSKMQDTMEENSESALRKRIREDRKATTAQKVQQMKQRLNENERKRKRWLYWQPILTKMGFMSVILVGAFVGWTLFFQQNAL
Outline: (§1)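 Enzymes were preincubated 10 min with inhibitor in DMSO, then pNPP was added to start the reaction. Final mix: 2 mM pNPP, 50 mM Hepes, 5 mM EDTA, pH 7, plus 10% enzyme dilution buffer (Hepes, EDTA, 1 mM DTT, BSA). Enzyme levels were native PTP1B 40 nM, SHP-1cat 5 µg/mL, LAR-D1 and TC-PTP 33 U/mL, YOP 50 U/mL and YPTP-1 15 nM. IC50 came from an inhibitor concentration range, as means ± SD of 2–3 experiments.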

[3] = target: Tyrosine-protein phosphatase non-receptor type 6 (Homo sapiens, UniProt P29350); experiment: Inhibition of SHP-1 catalytic domain after 10 mins; outline: as §1
Tyrosine-protein phosphatase non-receptor type 6, sequence (P29350 whole entry, the tested form may be a part): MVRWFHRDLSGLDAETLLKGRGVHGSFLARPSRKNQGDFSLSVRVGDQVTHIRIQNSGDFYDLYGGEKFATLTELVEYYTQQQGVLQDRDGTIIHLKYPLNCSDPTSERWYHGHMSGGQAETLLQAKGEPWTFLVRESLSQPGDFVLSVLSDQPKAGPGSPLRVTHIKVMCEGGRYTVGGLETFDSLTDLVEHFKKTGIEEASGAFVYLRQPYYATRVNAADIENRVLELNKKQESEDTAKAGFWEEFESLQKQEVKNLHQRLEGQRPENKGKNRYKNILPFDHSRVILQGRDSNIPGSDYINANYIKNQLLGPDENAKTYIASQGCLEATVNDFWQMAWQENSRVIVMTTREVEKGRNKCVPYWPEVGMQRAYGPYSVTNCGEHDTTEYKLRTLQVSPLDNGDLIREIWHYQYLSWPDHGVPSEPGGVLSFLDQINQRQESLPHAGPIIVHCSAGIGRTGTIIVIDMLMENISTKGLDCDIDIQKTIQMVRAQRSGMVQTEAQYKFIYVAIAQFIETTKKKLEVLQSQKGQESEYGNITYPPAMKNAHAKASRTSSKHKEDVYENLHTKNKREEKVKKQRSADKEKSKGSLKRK

[4] = Inhibition of LAR-D1 after 10 mins; parameters: species or system Homo sapiens; outline: as §1
[5] = Inhibition of YOP after 10 mins; outline: as §1
[6] = target: T3, Tyrosine-protein phosphatase 1 (Saccharomyces cerevisiae S288c, UniProt P25044); experiment: Inhibition of yeast PTP1 after 10 mins; outline: as §1
T3 sequence (P25044 whole entry): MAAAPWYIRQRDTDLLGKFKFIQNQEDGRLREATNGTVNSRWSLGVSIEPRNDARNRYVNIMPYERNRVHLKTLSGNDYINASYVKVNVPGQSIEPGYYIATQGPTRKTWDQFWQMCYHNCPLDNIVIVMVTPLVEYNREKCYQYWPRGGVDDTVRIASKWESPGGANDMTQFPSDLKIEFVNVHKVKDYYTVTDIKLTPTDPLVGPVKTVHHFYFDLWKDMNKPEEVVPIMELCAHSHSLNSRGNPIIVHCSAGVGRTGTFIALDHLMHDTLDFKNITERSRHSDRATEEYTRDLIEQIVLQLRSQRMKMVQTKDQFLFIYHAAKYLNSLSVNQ

[7] = species: Homo sapiens; experiment: Selectivity for PTP1B over TC-PTP
[8] = species: Mus musculus; experiment: Antihyperglycemic activity in high fat diet induced C57BL/6JCr Slc mouse assessed as reduction in blood glucose level relative to control; format: functional, organism-based
Outline: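 Male C57BL/6J Cr Slc mice, 5 wk old and acclimatized 1 wk, were fed high-fat diet for 8 wk. They were then split into two groups of 7 and fed HFD or HFD plus drug for 4 wk; a lean LFD group served as control. After a 6 h fast, mice received glucose 1 g/kg ip. Tail-blood glucose was read at baseline and at 20, 40, 60, 90 and 120 min.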

| Compound | pIC50 [1] | pIC50 [2] | pIC50 [3] | pIC50 [4] | pIC50 [5] | pIC50 [6] | Selectivity ratio [7] | pKi [1] | pKi [2] | Activity [8] |
| --- | --- | --- | --- | --- | --- | --- | --- | --- | --- | --- |
| O=C(O)COc1c(O)cc(-c2ccccc2)cc1O | < 3.00 | – | – | – | – | – | – | – | – | – |
| O=C(O)COc1c(O)cc(Br)cc1OCc1ccc(C(F)(F)F)cc1 | 4.14 | – | – | – | – | – | – | – | – | – |
| O=C(O)COc1c(O)cc(-c2cccc(C(F)(F)F)c2)cc1OCc1ccc(C(F)(F)F)cc1 | 5.30 | 4.19 | 4.89 | < 3.70 | 4.68 | 4.77 | 5 | – | – | – |
| O=C(O)COc1c(O)cc(-c2ccc(C(F)(F)F)cc2)cc1OCc1ccc(C(F)(F)F)cc1 | 5.27 | 4.36 | 4.92 | < 3.70 | 4.89 | 4.64 | 5 | – | – | – |
| COc1cc(COc2cc(-c3ccccc3)cc(O)c2OCC(=O)O)cc(OC)c1 | 4.40 | – | – | – | – | – | – | – | – | – |
| O=C(O)COc1c(O)cccc1OCc1ccc(C(F)(F)F)cc1 | < 3.00 | – | – | – | – | – | – | – | – | – |
| O=C(O)COc1c(O)cc(-c2ccccc2)cc1OCc1ccc(C(F)(F)F)cc1 | 4.77 | – | – | – | – | – | – | – | – | – |
| O=C(O)COc1c(O)cc(-c2ccccc2)cc1OCc1ccccc1 | 4.03 | – | – | – | – | – | – | – | – | – |
| O=C(O)COc1c(O)cc(-c2cccc(C(F)(F)F)c2)cc1OCc1ccccc1 | 5.66 | 3.92 | 4.42 | < 3.70 | 4.48 | 4.28 | 5 | – | – | – |
| O=C(O)COc1c(O)cccc1OCc1ccccc1 | < 3.00 | – | – | – | – | – | – | – | – | – |
| O=C(O)COc1c(O)cc(Br)cc1OCc1ccccc1 | 3.52 | – | – | – | – | – | – | – | – | – |
| O=C(O)COc1c(O)cc(-c2cc(C(F)(F)F)cc(C(F)(F)F)c2)cc1OCc1ccccc1 | 5.24 | 4.43 | 5.05 | < 3.70 | 4.82 | 4.70 | 5 | – | – | – |
| O=C(O)COc1c(O)cc(-c2ccc(C(F)(F)F)cc2)cc1OCc1ccccc1 | 4.89 | 4.02 | 4.60 | < 3.70 | 4.47 | 4.77 | 5 | – | – | – |
| O=C(O)COc1c(O)cc(-c2cc(C(F)(F)F)cc(C(F)(F)F)c2)cc1OCc1ccc(C(F)(F)F)cc1 | 5.70 | 4.66 | 5.40 | 3.94 | 5.22 | 5.05 | 7 | 5.96 | 5.09 | Active |

— ChEMBL document CHEMBL1137434, “2-O-carboxymethylpyrogallol derivatives as PTP1B inhibitors with antihyperglycemic activity” (Bioorg Med Chem Lett, 2007)
